Laboratory results from ChEMBL document CHEMBL3352724, “Phenolic Glycosides from the Twigs of Salix glandulosa” (J Nat Prod, 2014).
pIC50: −log10 of the molar value. One block for each compound: values may come before it.

Legend:
A549 = test: Cytotoxicity against human A549 cells by sulforhodamine B bioassay; assay type: functional, cell-based
In short: (§1)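 Sulforhodamine B assay on cultured human tumor cell lines A549, SK-OV-3, A498 and HCT15. Run at the Korea Research Institute of Chemical Technology.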

[1] = Cytotoxicity against human SKOV3 cells by sulforhodamine B bioassay; assay type: functional, cell-based; details: SK-OV-3; in short: as §1
[2] = Cytotoxicity against human HCT15 cells by sulforhodamine B bioassay; assay type: functional, cell-based; details: HCT-15; in short: as §1
[3] = Cytotoxicity against mouse BV2 cells by MTT assay; set-up: concentration or dose not given beside the values; details: bv-2
[4] = Antineuroinflammatory activity against mouse BV2 cells assessed as inhibition of LPS-induced NO production treated with compound 30 mins and challenged with LPS for 24 hrs; details: BV-2
SK-MEL-2 = test: Cytotoxicity against human SK-MEL-2 cells by sulforhodamine B bioassay; assay type: functional, cell-based

Structure (SMILES): O=C(/C=C/c1ccc(O)cc1)OC[C@H]1O[C@@H](O[C@H]2CCCC[C@H]2O)[C@H](O)[C@@H](O)[C@@H]1O
pIC50 (A549): < 5.00
pIC50 [1]: < 5.00
pIC50 [2]: < 5.00

pIC50 [4]: 4.74
Structure (SMILES): O=C(/C=C\c1ccc(O)cc1)O[C@@H]1[C@H](O[C@H]2CCCC[C@@H]2O)O[C@H](CO)[C@@H](O)[C@H]1O
pIC50 (A549): < 5.00
pIC50 [1]: < 5.00
pIC50 [2]: < 5.00
Activity [3]: 96.2%

Structure (SMILES): O=C(/C=C\c1ccc(O)cc1)O[C@H]1[C@H](O[C@H]2CCCC[C@H]2O)O[C@H](CO)[C@@H](O)[C@@H]1O
pIC50 (A549): < 5.00
pIC50 [1]: < 5.00
pIC50 [2]: < 5.00

Structure (SMILES): O=C(/C=C/c1ccc(O)cc1)O[C@H]1[C@H](O[C@H]2CCCC[C@H]2O)O[C@H](CO)[C@@H](O)[C@@H]1O
pIC50 (A549): < 5.00
pIC50 [1]: < 5.00
pIC50 [2]: < 5.00

pIC50 [4]: 4.69
Structure (SMILES): O=C(/C=C/c1ccc(O)cc1)O[C@H]1[C@H](O[C@@H]2CCCC[C@H]2O)O[C@H](CO)[C@@H](O)[C@@H]1O
pIC50 (A549): < 5.00
pIC50 [1]: < 5.00
pIC50 [2]: < 5.00
Activity [3]: 107.2%

Structure (SMILES): O=C(OC[C@H]1O[C@@H](O[C@@H]2CCCC[C@H]2O)[C@H](O)[C@@H](O)[C@@H]1O)c1ccc(O)cc1
pIC50 (A549): < 5.00
pIC50 [1]: < 5.00
pIC50 [2]: < 5.00

Structure (SMILES): O=C(/C=C\c1ccc(O)cc1)OC[C@H]1O[C@@H](O[C@H]2CCCC[C@H]2O)[C@H](O)[C@@H](O)[C@@H]1O
pIC50 (A549): < 5.00
pIC50 [1]: < 5.00
pIC50 [2]: < 5.00

Structure (SMILES): COc1cccc2c1C(=O)c1c(O)c3c(c(O)c1C2=O)C[C@@](O)(C(=O)CO)C[C@@H]3O[C@H]1C[C@H](N)[C@H](O)[C@H](C)O1 [DOXORUBICIN]
pIC50 (A549): 8.85
pIC50 [1]: 7.66
pIC50 (SK-MEL-2): 8.60
pIC50 [2]: 6.97

pIC50 [4]: 4.81
Structure (SMILES): O=C(/C=C/c1ccc(O)cc1)O[C@H]1[C@H](O[C@H]2CCCC[C@@H]2O)O[C@H](CO)[C@@H](O)[C@@H]1O
pIC50 (A549): < 5.00
pIC50 [1]: < 5.00
pIC50 [2]: < 5.00
Activity [3]: 93.6%

pIC50 [4]: 5.18
Structure (SMILES): O=C(/C=C\c1ccc(O)cc1)O[C@H]1[C@H](O[C@@H]2CCCC[C@H]2O)O[C@H](CO)[C@@H](O)[C@@H]1O
pIC50 (A549): < 5.00
pIC50 [1]: < 5.00
pIC50 [2]: < 5.00
Activity [3]: 102.5%

Structure (SMILES): O=C(/C=C/c1ccc(O)cc1)O[C@H]1[C@H](O[C@@H]2CCCC[C@@H]2O)O[C@H](CO)[C@@H](O)[C@@H]1O
pIC50 (A549): < 5.00
pIC50 [1]: < 5.00
pIC50 [2]: < 5.00

Structure (SMILES): O=C(/C=C\c1ccc(O)cc1)O[C@@H]1[C@H](O[C@@H]2CCCC[C@@H]2O)O[C@H](CO)[C@@H](O)[C@H]1O
pIC50 (A549): < 5.00
pIC50 [1]: < 5.00
pIC50 [2]: < 5.00

pIC50 [4]: 4.83
Structure (SMILES): O=C(/C=C/c1ccc(O)cc1)OC[C@H]1O[C@@H](O[C@@H]2CCCC[C@H]2O)[C@H](O)[C@@H](O)[C@@H]1O
pIC50 (A549): < 5.00
pIC50 [1]: < 5.00
pIC50 [2]: < 5.00
Activity [3]: 100.7%

Structure (SMILES): O=C(/C=C\c1ccc(O)cc1)OC[C@H]1O[C@@H](O[C@@H]2CCCC[C@H]2O)[C@H](O)[C@@H](O)[C@@H]1O
pIC50 (A549): < 5.00
pIC50 [1]: < 5.00
pIC50 [2]: < 5.00

pIC50 [4]: 4.61
Structure (SMILES): CNC(=N)NCCC[C@H](N)C(=O)O [TILARGININE]
Activity [3]: 99.8%
